Among the data in PubChem BioAssay are viability, differential viability (reversal) and inhibition values, retold here.

Structures are written as SMILES. Calls of active or inactive are those of the source.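 How the source made its calls, unless noted: active means viability at or below 30% in both replicate assays; inconclusive means viability at or below 30% in just one of the two assays; inactive means the rest.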

A short description of assay [1]: SK-BR-3 cell growth inhibitors, pilot screen, 24 h, human (AID 572;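 active means viability at or below 10% of carrier control in both of two separate runs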;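 further: compound exposure lasted between 18 and 24 h rather than exactly 24 h; 100% = carrier-treated control wells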). The note with it: SK-BR-3 viability, CellTiter-Glo luminescence, at 10 µM, stronger effect = lower value. Background: In ATP-based viability assays light output follows the ATP content of the culture.
Assay [2] can be described thus: HUVEC growth inhibition – cell-based, human, primary screen (AID 575).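 Further: 100% = median of untreated cell wells with 0.1% DMSO on each plate.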 The note with it: HUVEC proliferation, CellTiter-Glo luminescence, 72 h; at 10 µM; stronger effect = lower value. In outline: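 Test system – primary HUVEC, no more than 12 passages · Dosing – one dose, 10 µM final, 0.1% DMSO · Times – 72 h treatment at 37 °C · Measured by – ATP-based CellTiter-Glo luminescent read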

Assay [3] in a line: growth inhibitors of H69AR lung tumor, primary screen, human, duplicate replicates (AID 580;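 active means viability at or under a set limit in both replicates, limit being median viability minus 3 SD, cut at about 48% in these data, passing the limit was not always enough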;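 further: 100% = mean luminescence of untreated wells and 0% = no signal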). The note with it: H69AR lung tumor cells viability, ATP luminescence, 72 h; at 10 µM; stronger effect = lower value.
Assay [4] in a line: reversal of MRP1-mediated doxorubicin resistance, pilot screen, H69AR cells, doxorubicin co-treatment (AID 601;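 active means viability loss from added drug above about 55%, and viability with drug at most 40%, in both replicates, limit read from the data, passing the limit was not always enough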). The note with it: CellTiter-Glo, 72 h, at 10 µM; for differential viability (reversal): stronger effect = higher value.
Assay [5] in a line: 384-well plate pilot, post-Golgi transport modulator project, inhibition of yeast transport mutant growth (AID 636; in the data active means inhibition above about 31%). The note with it: absorbance 615 nm, about 18 h, stronger effect = higher value.
A short description of assay [6]: growth suppression of yeast trafficking mutant, preliminary HTS, modulators of trafficking downstream of Golgi apparatus project, 1536-format plate, OD 615 nm (AID 637; in the data active means inhibition above about 30%). The note with it: yeast transport mutant growth, absorbance 615 nm, 18 h; stronger effect = higher value.
Where [7] appears, read: H69AR cells + 2 uM doxorubicin, measured here: viability with 2 uM doxorubicin, stronger effect = lower value.
The mark [8] stands for this setting: H69AR cells, compound alone cytotoxicity.

Broadly, the viability is a read-out of living cells in per cent, often relative to untreated cells. In general, inhibition refers to the relative decrease from the control value, in per cent. For `CCN1CCN(c2nc3c(c(=O)n(C)c(=O)n3C)n2CCSc2ncccn2)CC1`, the viability is 116% (inactive) in assay [1]; 91.7% (inactive) in assay [2]; 94.8% (inactive) in assay [3]; 87.8% in assay [4] (setting [7]); 94.8% in assay [4] (setting [8]). Moreover, in assay [4] (H69AR cells + 2 uM doxorubicin), the differential viability (reversal) is 7% (inactive). Besides, the inhibition in assay [5] was -5.07% (inactive); in assay [6] it was -9.68% (inactive).

For `O=C(O)CC1Sc2nc3ccccc3n2C1=O` (centres undefined), the viability in assay [1] was 105% (inactive); in assay [2], 111% (inactive); in assay [3] it was 102% (inactive); in assay [4] (setting [7]), 95.4%; in assay [4] (setting [8]) it was 102%. The differential viability (reversal) in assay [4] (H69AR cells + 2 uM doxorubicin) was 6.67% (inactive). Also, the inhibition was -6.08% (inactive) in assay [5] and -5.27% (inactive) in assay [6].

Take `N=c1nc(N2CCCCC2)cc(N)n1O`: the viability in assay [1] is 96% (inactive); in assay [2], 89.3% (inactive); in assay [3] it was 99.8% (inactive); in assay [4] (setting [7]), 92%; in assay [4] (setting [8]), 99.8%. The differential viability (reversal) in assay [4] (H69AR cells + 2 uM doxorubicin) is 7.85% (inactive). Further, the inhibition is -1.17% (inactive) in assay [5] and -1.83% (inactive) in assay [6].

As for `c1cc(C(c2nnnn2C2CCCC2)N2CCOCC2)ccn1` (centres undefined), the viability is 96.5% (inactive) in assay [1]; 104% (inactive) in assay [2]; 91.9% (inactive) in assay [3]; 92.2% in assay [4] (setting [7]); 91.9% in assay [4] (setting [8]). Also, the differential viability (reversal) in assay [4] (H69AR cells + 2 uM doxorubicin) was -0.285% (inactive). In addition, the values for the inhibition in assay [5] and in assay [6] were -8.22% (inactive) and 0.16% (inactive), respectively.

Consider `CC(=O)OC[C@H]1O[C@@H](n2ncc(=O)[nH]c2=O)[C@H](OC(C)=O)[C@@H]1OC(C)=O`, for which the viability in assay [1] is 103% (inactive); in assay [2] it was 84.3% (inactive); in assay [3] it was 91.3% (inactive); in assay [4] (setting [7]) it was 88.2%; in assay [4] (setting [8]), 91.3%. Also, the differential viability (reversal) in assay [4] (H69AR cells + 2 uM doxorubicin) is 3.12% (inactive). In addition, the inhibition in assay [5] was -0.39% (inactive); in assay [6], 3.17% (inactive).

As to `Cc1cccc(NC(=O)CSc2nnc(-c3ccccc3C)o2)c1`, the viability in assay [1] was 87% (inactive); in assay [2], 107% (inactive); in assay [3] it was 75.4% (inactive); in assay [4] (setting [7]) it was 72%; in assay [4] (setting [8]), 75.4%. Besides, the differential viability (reversal) in assay [4] (H69AR cells + 2 uM doxorubicin) was 3.35% (inactive). For the same molecule, the inhibition was -5.95% (inactive) in assay [5] and -7.27% (inactive) in assay [6].

For the molecule `COCCCNC(=O)CCCn1c(=O)c2ccccc2n(CC(=O)Nc2c(C)cccc2C)c1=O`, the viability in assay [1] is 99% (inactive); in assay [2], 97.6% (inactive); in assay [3] it was 93.1% (inactive); in assay [4] (setting [7]), 88.2%; in assay [4] (setting [8]), 93.1%. Besides, the differential viability (reversal) in assay [4] (H69AR cells + 2 uM doxorubicin) was 4.87% (inactive). Also, the inhibition in assay [5] was -1.69% (inactive); in assay [6] it was -1.31% (inactive).

`O=C(O)CCc1ccc(-c2ccc(F)cc2)n1CCC(=O)O`: the viability in assay [1] was 71% (inactive); in assay [2], 104% (inactive); in assay [3], 98.5% (inactive); in assay [4] (setting [7]), 108%; in assay [4] (setting [8]) it was 98.5%. Further, the differential viability (reversal) in assay [4] (H69AR cells + 2 uM doxorubicin) is -9.11% (inactive). Further, the inhibition in assay [5] is -7.53% (inactive); in assay [6], 3.45% (inactive).

For the molecule `CCOC(=O)c1c2n(c3ccc(O)cc13)CCCCC2`, the viability in assay [1] was 111% (inactive); in assay [2], 89.7% (inactive); in assay [3], 82.4% (inactive); in assay [4] (setting [7]), 80.6%; in assay [4] (setting [8]), 82.4%. For the same molecule, the differential viability (reversal) in assay [4] (H69AR cells + 2 uM doxorubicin) is 1.8% (inactive). Also, the inhibition in assay [5] was -7.47% (inactive); in assay [6], 0% (inactive).

For `CNC(=O)c1ccc2nc(NC(C)=O)sc2c1`, the viability is 110% (inactive) in assay [1]; 102% (inactive) in assay [2]; 99.9% (inactive) in assay [3]; 90.4% in assay [4] (setting [7]); 99.9% in assay [4] (setting [8]). The differential viability (reversal) in assay [4] (H69AR cells + 2 uM doxorubicin) is 9.57% (inactive). Also, the inhibition is -7.2% (inactive) in assay [5] and -0.36% (inactive) in assay [6].

As for `O=C(CCCCn1c(=O)c2ccccc2n(Cc2ccc(Cl)cc2)c1=O)NCc1ccco1`, the viability in assay [1] is 100% (inactive); in assay [2], 38.6% (inactive); in assay [3], 29.6% (active); in assay [4] (setting [7]) it was 43%; in assay [4] (setting [8]), 29.6%. Besides, the differential viability (reversal) in assay [4] (H69AR cells + 2 uM doxorubicin) was -13.4% (inactive). Besides, the values for the inhibition in assay [5] and in assay [6] were -1.17% (inactive) and -2.95% (inactive), respectively.

For the molecule `CCCC1Cc2c(sc3ncnc(N)c23)CO1` (centres undefined), the viability is 111% (inactive) in assay [1]; 94.5% (inactive) in assay [2]; 90.9% (inactive) in assay [3]; 101% in assay [4] (setting [7]); 90.9% in assay [4] (setting [8]). Moreover, the differential viability (reversal) in assay [4] (H69AR cells + 2 uM doxorubicin) was -10.3% (inactive). Besides, the inhibition was -0.14% (inactive) in assay [5] and -0.73% (inactive) in assay [6].

In the case of `COC(=O)Cn1cnc2sc(C)c(S(=O)(=O)N3CCC(C)CC3)c2c1=O`, the viability in assay [1] is 85% (inactive); in assay [2], 98.4% (inactive); in assay [3], 91.3% (inactive); in assay [4] (setting [7]), 97.1%; in assay [4] (setting [8]) it was 91.3%. The differential viability (reversal) in assay [4] (H69AR cells + 2 uM doxorubicin) is -5.84% (inactive). The inhibition in assay [5] is -1.64% (inactive); in assay [6] it was -0.91% (inactive).

In the case of `Cc1nc2ccc(F)cc2cc1C(=O)NCC1CCCO1` (centres undefined), the viability in assay [1] was 89% (inactive); in assay [2], 90.3% (inactive); in assay [3] it was 85.2% (inactive); in assay [4] (setting [7]) it was 97.3%; in assay [4] (setting [8]), 85.2%. Also, in assay [4] (H69AR cells + 2 uM doxorubicin), the differential viability (reversal) is -12.1% (inactive). In addition, the values for the inhibition in assay [5] and in assay [6] were -8.9% (inactive) and 3.27% (inactive), respectively.

With `COc1ccc(NC(=O)CSc2c(C)nn(-c3nnc(C)c(=O)[nH]3)c2C)cc1`, the viability in assay [1] is 101% (inactive); in assay [2], 98.2% (inactive); in assay [3] it was 113% (inactive); in assay [4] (setting [7]), 95.5%; in assay [4] (setting [8]), 113%. Further, in assay [4] (H69AR cells + 2 uM doxorubicin), the differential viability (reversal) is 17% (inactive). The figures for the inhibition in assay [5] and in assay [6] were -0.41% (inactive) and -6.45% (inactive), respectively.

On to `Cn1c(=O)c2c(nc(N3CCN(c4ccccc4)CC3)n2CCCc2ccccc2)n(C)c1=O`, for which the viability is 68% (inactive) in assay [1]; 90.6% (inactive) in assay [2]; 84.1% (inactive) in assay [3]; 82.2% in assay [4] (setting [7]); 84.1% in assay [4] (setting [8]). The differential viability (reversal) in assay [4] (H69AR cells + 2 uM doxorubicin) was 1.85% (inactive). Also, the inhibition was -3.33% (inactive) in assay [5] and 7.09% (inactive) in assay [6].

On to `COC(=O)c1nnn(-c2ccccc2)c1N`, for which the viability in assay [1] was 103% (inactive); in assay [2] it was 100% (inactive); in assay [3], 103% (inactive); in assay [4] (setting [7]), 105%; in assay [4] (setting [8]), 103%. In assay [4] (H69AR cells + 2 uM doxorubicin), the differential viability (reversal) was -1.73% (inactive). Besides, the inhibition in assay [5] is -1.82% (inactive); in assay [6] it was 3.61% (inactive).

For `O=C(CSCc1n[nH]c(=O)[nH]1)NCCOc1cccc(Oc2ccccc2)c1`, the viability in assay [1] was 103% (inactive); in assay [2], 102% (inactive); in assay [3] it was 104% (inactive); in assay [4] (setting [7]) it was 100%; in assay [4] (setting [8]) it was 104%. In addition, in assay [4] (H69AR cells + 2 uM doxorubicin), the differential viability (reversal) is 3.55% (inactive). Besides, the inhibition is -1.2% (inactive) in assay [5] and 2.73% (inactive) in assay [6].
